Data from paper PMC9575405 (ACS infectious diseases, 2021).

What was measured:
S. aureus Smith = test: Mouse septicemia model; type: in vivo; settings: 10 mg/kg i.v., five mice
Procedure, shortened: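 CD-1 female mice (18–20 g), acclimated 5 days, were infected i.p. with 0.5 ml of S. aureus (overnight liquid culture diluted 1:10, grown 5 h shaking) diluted in 5% hog gastric mucin, pH 7.4, to give ≥90% mortality within 48 h (1.6 × 10^6 CFU). Single slow i.v. bolus at 10 mL/kg 1 h post-infection. Five mice per treatment group; ten vehicle-dosed infection controls. Read-out: survival.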

[1] = system: S. aureus ATCC 13709 (Smith); test: Mouse abscess infection model; type: in vivo; settings: after 26 h; orally at 20 mg/kg
Procedure, shortened: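 Female CD-1 mice were infected s.c. in the right flank under anaesthesia with 0.25 mL inoculum (OD625 0.1 saline suspension from plate culture; target 1.0×10^6, actual 1.4×10^6 CFU/mouse) mixed with […] beads. From 2 h post-infection, test compounds were injected into the abscess (100 uL), repeated 12 h later; positive control was oral. Five per group; T=0 group sampled. Abscess CFU at 26 h; mean and SD.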

| SMILES | survival (S. aureus Smith) | increase in CFUs [1] [log10] |
| --- | --- | --- |
| CN[C@H](CC(C)C)C(=O)N[C@H]1C(=O)N[C@@H](CC(N)=O)C(=O)N[C@H]2C(=O)N[C@H]3C(=O)N[C@H](C(=O)N[C@H](C(=O)O)c4cc(O)cc(O)c4-c4cc3ccc4O)[C@H](O)c3ccc(c(Cl)c3)Oc3cc2cc(c3O[C@@H]2O[C@H](CO)[C@@H](O)[C@H](O)[C@H]2O[C@H]2C[C@](C)(N)[C@H](O)[C@H](C)O2)Oc2ccc(cc2Cl)[C@H]1O [vancomycin] | all five mice |  |
| CC(=O)NC[C@H]1CN(c2ccc(N3CCOCC3)c(F)c2)C(=O)O1 [linezolid] |  | 1 |
